Nine compounds from ChEMBL document CHEMBL1129996, “1-Aryl-3,5-dihydro-4H-2,3-benzodiazepin-4-ones: novel AMPA receptor antagonists” (J Med Chem, 1997) can be followed below.

Where “and” joins values, the source holds several entries; their conditions need not be identical. Equal values may be shown once. Bounds are passed on as bounds.

For series [1], the system named is Mus musculus. Description: Anticonvulsant activity against tonic phase of the audiogenic seizures in DBA / 2 mice 30 min after ip administration at a dose range 10-120 uM/kg. The format is functional. The following applies: 0.5 h. An outline of the steps: (§1)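 Groups of 10 DBA/2 mice of either sex; drug ip (0.1 mL/10 g) as fresh solution in 50% DMSO/50% saline, 30 min before auditory stimulation (12-16 kHz, 109 dB, 60 s or until tonic extension) under perspex dome after 60 s habituation. Latency and incidence of wild running, clonic and tonic phases scored; ED50 (95% confidence limits) by Litchfield-Wilcoxon.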

Series [2] is described as follows: Motor toxicity in 50% of mice on locomotion assessed by Rotarod test following 30 min ip administration. The format is organism-based. Particulars: mouse, in vivo. An outline of the steps:
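Male Swiss mice (20-26 g, 48-54 days), groups of 10, trained on rotarod (3 cm, 8 rpm); tested 30 min after ip dosing. Impairment = failure to stay on for 2 min; TD50 (95% confidence limits) by Litchfield-Wilcoxon.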

Series [3] can be described thus: Relative lipophilicity of compound. In kind it is physicochemical. Particulars: reversed-phase TLC, acetone/water 2:1. The method, boiled down: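 Reversed-phase TLC type lipophilicity: plates dried 105 °C 1 h, mobile phase acetone:water 2:1, 1 µL of 3 mg/mL CHCl3 solution spotted; five runs with varied positions, mean Rf converted as Rm = log[(1/Rf) - 1].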
Series [4] deals with Mus musculus. Nature of the series: Anticonvulsant activity against the maximal electroshock in Swiss mice after 45 minutes pretreatment at a dose range 10-150 uM/kg. The format is functional. An outline of the steps:
(§2)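 Swiss mice dosed ip in 50% DMSO/50% saline 45 min before ear-clip electroshock (50 mA, 20 ms pulses, 35 Hz, 400 ms). Protection = abolition of tonic hindlimb extension. Usually 4-5 doses with 8-10 mice each; ED50 (95% confidence limits) by Litchfield-Wilcoxon.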

Series [5] has as its system Mus musculus. Description: Anticonvulsant activity against clonic phase of the audiogenic seizures in DBA / 2 mice 30 min after ip administration at a dose range 10-120 uM/kg. The format is functional. Particulars: 0.5 h. The method, boiled down: as §1
Series [6] relates to Mus musculus. Description: Pentylenetetrazole-induced seizures in Swiss mice after 45 min pretreatment at a dose range 10-150 uM/kg. The format is functional.
Series [7] deals with Mus musculus. Description: Anticonvulsant activity against the maximal electroshock in Swiss mice after 45 minutes pretreatment at a dose range 10-100 uM/kg. The format is functional. An outline of the steps: as §2
The species entered for series [8] is Mus musculus. Description: Audiogenic seizures after concomitant treatment with Flumazenil (8.24 uM) in DBA / 2 mice clonic phase. In kind it is functional.
The subject of series [9] is Mus musculus. Description: Audiogenic seizures after pretreatment with Aniracetam in DBA / 2 mice clonic phase at a dose range of 33-300 uM/kg. The format is functional. An outline of the steps: (§3)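 DBA/2 mice pretreated with aniracetam 50 nmol icv 60 min before auditory testing, with ip 2,3-benzodiazepine; audiogenic clonic and tonic phases scored; ED50 by Litchfield-Wilcoxon.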

The test system of series [10] is Mus musculus. Description: Pentylenetetrazole-induced seizures in Swiss mice after 45 min pretreatment at a dose range 10-100 uM/kg. The format is functional. An outline of the steps: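 Male Swiss mice (20-26 g), compound ip in 50% DMSO/50% saline 45 min before sc pentylenetetrazole at CD97 (85 mg/kg), then observed 30 min. Protection is absence of clonic spasms lasting at least 5 s. Typically 4-5 doses, 8-10 mice per dose. ED50 with 95% confidence limits by Litchfield and Wilcoxon.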

Series [11] deals with Mus musculus. Nature of the series: Anticonvulsant activity against tonic phase of the audiogenic seizures in DBA / 2 mice 30 min after ip administration at a dose range 10-100 uM/kg. In kind it is functional. Particulars: 0.5 h. The method, boiled down: as §1
The species named for series [12] is Mus musculus. Nature of the series: Audiogenic seizures after concomitant treatment with Flumazenil (24.72 uM) in DBA / 2 mice tonic phase. In kind it is functional.
For series [13], the species on record is Mus musculus. Nature of the series: Audiogenic seizures after concomitant treatment with Flumazenil (24.72 uM) in DBA / 2 mice clonic phase. In kind it is functional.
For series [14], the system named is Mus musculus. Nature of the series: Anticonvulsant activity against the clonic seizures induced by icv injection of AMPA in DBA / 2 mice at a dose range of 10-200 uM/kg. In kind it is functional. Particulars: central.
The subject of series [15] is Mus musculus. Description: Audiogenic seizures after pretreatment with Aniracetam in DBA / 2 mice tonic phase at a dose range of 33-300 uM/kg. The format is functional. The method, boiled down: as §3
In series [16] the test system is Mus musculus. Description: Anticonvulsant activity against the tonic seizures induced by icv injection of AMPA in DBA / 2 mice at a dose range of 10-200 uM/kg. The following applies: central. In kind it is functional.
Series [17] is described as follows: Therapeutic index it is the ratio between TD50 and ED50 (from the clonic phase of the audiogenic seizures). Particulars: read-out: TI. The method, boiled down:
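Therapeutic index computed as rotarod TD50 divided by ED50 for the clonic phase of audiogenic seizures in DBA/2 mice.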

The species entered for series [18] is Mus musculus. Nature of the series: Audiogenic seizures after concomitant treatment with Flumazenil (8.24 uM) in DBA / 2 mice tonic phase. The format is functional.
In series [19] the test system is Mus musculus. Description: Anticonvulsant activity against clonic phase of the audiogenic seizures in DBA / 2 mice 30 min after ip administration at a dose range 10-100 uM/kg. In kind it is functional. Particulars: 0.5 h. An outline of the steps:
as §1

Series [20] relates to Mus musculus. Nature of the series: Anticonvulsant activity against clonic phase of the audiogenic seizures in DBA / 2 mice 30 min after ip administration at a dose range 33-200 uM/kg. In kind it is functional. The following applies: 0.5 h. The method, boiled down:
as §1

The test system of series [21] is Mus musculus. Description: Anticonvulsant activity against the maximal electroshock in Swiss mice after 45 minutes pretreatment at a dose range 33-200 uM/kg. The format is functional. The method, boiled down:
as §2

Series [22] has as its system Mus musculus. Nature of the series: Pentylenetetrazole-induced seizures in Swiss mice after 45 min pretreatment at a dose range 33-200 uM/kg. The format is functional.
Series [23] deals with Mus musculus. Description: Anticonvulsant activity against tonic phase of the audiogenic seizures in DBA / 2 mice 30 min after ip administration at a dose range 33-200 uM/kg. Particulars: 0.5 h. The format is functional. An outline of the steps: as §1

As for `COc1cc2c(cc1OC)C(c1ccc([N+](=O)[O-])cc1)=NN(C)C(=O)C2`, the ED50 in the series with Mus musculus [1] is > 120 µmol/kg and > 44 mg/kg; in the series with Mus musculus [4] it was greater than 150 µmol/kg; in the series on Mus musculus [5], > 120 µmol/kg and > 44 mg/kg; in the series on Mus musculus [6], greater than 150 µmol/kg. The compound further came in with a TD50 at 0.5 h in [2] greater than 150 µmol/kg. Moreover, in series [3], the Rm was 0.11.

With `COc1cc2c(cc1OC)C(c1cccc([N+](=O)[O-])c1)=NNC(=O)C2`, the ED50 is > 120 µmol/kg and > 44 mg/kg in the series on Mus musculus [1]; greater than 150 µmol/kg in the series with Mus musculus [4]; > 120 µmol/kg and > 44 mg/kg in the series with Mus musculus [5]; greater than 150 µmol/kg in the series on Mus musculus [6]. Moreover, the TD50 at 0.5 h in series [2] was greater than 150 µmol/kg. This compound also returned a Rm in series [3] of -0.14.

`COc1cc2c(cc1OC)C(c1ccc(C#N)cc1)=NN(C)C(=O)C2`: the ED50 in the series on Mus musculus [1] was > 120 µmol/kg and > 44 mg/kg; in the series on Mus musculus [5], > 120 µmol/kg and > 44 mg/kg. The TD50 at 0.5 h in series [2] was greater than 150 µmol/kg. For the same compound, the Rm in series [3] was -0.031.

Regarding `COc1cc2c(cc1OC)C(c1ccc(C#N)cc1)=NN(C(C)=O)C(=O)C2`, the ED50 was > 120 µmol/kg and > 44 mg/kg in the series with Mus musculus [1]; > 120 µmol/kg and > 44 mg/kg in the series with Mus musculus [5]. The compound further yielded a TD50 at 0.5 h in [2] greater than 150 µmol/kg. In series [3], this compound gave a Rm of -0.065.

Take `COc1cc2c(cc1OC)C(c1ccccc1)=NNC(=O)C2`: the ED50 in the series on Mus musculus [7] is 35.8 µmol/kg; in the series listed under Mus musculus [8], 38.2 µmol/kg; in the series on Mus musculus [9] it was 215 µmol/kg; in the series on Mus musculus [10] it was 68.2 µmol/kg; in the series with Mus musculus [11] it was 31.8 µmol/kg and 9.41 mg/kg; in the series listed under Mus musculus [12] it was 41.3 µmol/kg. Moreover, the 50% effective dose (ED50) came to 50.9 µmol/kg in the series listed under Mus musculus [13]; 66 µmol/kg with Mus musculus [14]; 157 µmol/kg in the series on Mus musculus [15]; 42.6 µmol/kg in the series on Mus musculus [16]; 35.8 µmol/kg in the series listed under Mus musculus [18]. In series [2], this compound showed a TD50 at 0.5 h of 142 µmol/kg. The same compound showed a Rm in [3] of -0.012. Besides, the therapeutic index (TD50/ED50) in [17] was determined as 4.2.

As for `COc1cc2c(cc1OC)C(c1ccccc1)=NN(C)C(=O)C2`, the ED50 in the series on Mus musculus [9] is 259 µmol/kg; with Mus musculus [11], 26.7 µmol/kg and 8.28 mg/kg; in the series with Mus musculus [14], 76.1 µmol/kg; in the series on Mus musculus [15] it was 197 µmol/kg; in the series on Mus musculus [16], 69.6 µmol/kg; in the series with Mus musculus [4], 42.7 µmol/kg. The ED50 with Mus musculus [6] is 89.9 µmol/kg; in the series on Mus musculus [19], 37.8 µmol/kg and 11.7 mg/kg. In addition, the TD50 at 0.5 h in [2] was 154 µmol/kg. The compound also came in with a Rm in series [3] of 0. Further, in [17], the therapeutic index (TD50/ED50) is 4.1.

On to `COc1cc2c(cc1OC)C(c1ccc(Cl)cc1)=NNC(=O)C2`, for which the ED50 in the series on Mus musculus [20] is 102 µmol/kg and 33.7 mg/kg; in the series on Mus musculus [21], 115 µmol/kg; in the series with Mus musculus [22], 145 µmol/kg; in the series with Mus musculus [23] it was 75.3 µmol/kg and 24.8 mg/kg. The same compound returned a TD50 at 0.5 h in series [2] of 240 µmol/kg. Further, the Rm in [3] is given as 0.017. For the same compound, the therapeutic index (TD50/ED50) in series [17] stood at 2.3.

Consider `COc1cc2c(cc1OC)C(c1ccc(Br)cc1)=NN(C)C(=O)C2`, for which the ED50 is 38 µmol/kg and 14.8 mg/kg in the series with Mus musculus [11]; 63 µmol/kg and 24.5 mg/kg in the series with Mus musculus [19]. Besides, the Rm in series [3] is on record as 0.288.

Regarding `COc1cc2c(cc1OC)C(c1ccc(C#N)cc1)=NNC(=O)C2`, the ED50 was > 120 µmol/kg and > 44 mg/kg with Mus musculus [1]; greater than 150 µmol/kg in the series with Mus musculus [4]; > 120 µmol/kg and > 44 mg/kg in the series with Mus musculus [5]; greater than 150 µmol/kg in the series on Mus musculus [6]. The compound further returned a TD50 at 0.5 h in series [2] greater than 150 µmol/kg. Besides, the Rm in [3] is recorded as -0.218.

In general, ED50 refers to the midpoint of the dose-response relation. By TD50 is commonly meant the dose at which the toxic effect under study appears in half of the subjects. Higher therefore signals harm only at a large dose.
